As a reminder, the CC50 is the concentration at which the toxic effect on the cells reaches its halfway point. Read a low CC50 as greater toxicity to the cells. A word on the IC50: it is the point on the concentration scale where inhibition reaches its midpoint.

This is an account of results in PMC2910123 (Journal of inorganic biochemistry, 2010).

Data set [1] relates to poly (dG-dC).poly (dG-dC). Conditions: cited from earlier work.
Data set [2] relates to poly (dA-dT).poly (dA-dT). Conditions: cited from earlier work.
The test system of data set [3] is CT DNA. As to the kind of experiment: Fluorimetric. It counts as binding, calf. Conditions: 25°C, 5mM Tris/HCl, 50 mM NaClO4 buffer, pH=7.39; values calculated at 380 nm.
A further data set concerns SUP-T1 lymphoma cells. As to the kind of experiment: Cytotoxicity assay by flow cytometry. It counts as cell-based, human. (In flow cytometry, cells or beads pass a laser one at a time.)
Data set [4] concerns Jurkat human T lymphocyte leukemia cells. As to the kind of experiment: Cytotoxicity assay by flow cytometry. The data set is classed as cell-based.
The test system of the next data set is pBR322 plasmid DNA. The experiment in a line: Electrophoresis Mobility Shift Assay. It counts as binding. To be noted: pBR322, 20 h at 37°C, molar ratios 0.25 to 1.0 (cisplatin 0.5 eq.).
The subject of data set [5] is CT DNA. As to the kind of experiment: Thermal denaturation of CT DNA. It counts as binding, calf. Conditions: 0.5 equivalents of drug, 1h at 25°C, 5 mM Tris/HCl buffer; for ΔTm /1h incubation/25mM NaClO4: pH=7.39, 25mM NaClO4; for ΔTm /1h incubation/50m M NaClO4: pH=7.39, 50 mM NaClO4.
For data set [6], the system named is CT DNA. The experiment in a line: Spectrophotometric. The data set is classed as binding, calf. To be noted: 25°C, 5mM Tris/HCl, 50 mM NaClO4 buffer, pH=7.39; average of values calculated at 330 and 343 nm.
For data set [7], the system named is CT DNA. As to the kind of experiment: Circular dichroism spectroscopy of CT DNA. Conditions: incubated at 37°C with increasing drug/DNA ratios. It counts as binding, calf. On the technique in general: Circular dichroism is the unequal absorption of left and right circularly polarised light.
For data set [8], the system named is several cancer cell lines. To be noted: cited from earlier work.
In the next data set the test system is Jurkat cells. As to the kind of experiment: Apoptosis assay by two-color flow cytometry. It counts as cell-based, human. Conditions: 100 µM, 16 h. The method, boiled down: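 Jurkat cells were plated at 100,000 cells/well in RPMI 1640 with antibiotics and 10% heat-inactivated newborn calf serum, then exposed to 100 µM test compound (in 0.9% NaCl or DMSO) for 16 h. Cells were pelleted cold, washed in cold medium then PBS, and stained with Annexin V-FITC plus PI in HEPES binding buffer (pH 7.4, 140 mM NaCl, 2.55 mM CaCl2). Compensation used unstained, single- and double-stained cells.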

In data set [9] the test system is HCT-116 colon cancer cell lines. To be noted: cited from earlier work.
The subject of data set [10] is dedifferentiated liposarcoma cell line LS141. Conditions: cited from earlier work.

As for `CCN(CC)CCCC(C)Nc1ccnc2cc(Cl)ccc12.O=P(O)(O)O.O=P(O)(O)O` (single isomer, unassigned; (-)) [(−)-CQDP], the “binding affinity ratio of (−) to (+) enantiomer” value in [1] is 1.29; in data set [2], 1.28.
Regarding `CCN(CC)CCCC(C)Nc1ccnc2cc(Cl)ccc12` (stereo not shown) [CQDP, chloroquine diphosphate], in the data set with CT DNA [3], the “Kb1, Emission Titration” value was 2.63e+07 M⁻¹ and the “Kb2, Emission Titration” value was 438000 M⁻¹. For the same compound, the midpoint of cytotoxicity in the data set with SUP-T1 lymphoma cells (Homo sapiens, SUP-T1, 20 h), the CC50, lay at 130 µM. This compound also registered a cytotoxic concentration (CC50) in data set [4] (Homo sapiens, 20 h) of 95 µM. Besides, the “effect on electrophoretic mobility of CCC and OC forms” value in the data set on pBR322 plasmid DNA is “does not cause any significant effect”. In the data set with CT DNA [5], the “ΔTm /1h incubation/25mM NaClO4” value is “+4.9 °C” and the “ΔTm /1h incubation/50m M NaClO4” value is “+3.0 °C”. Besides, in the data set with CT DNA [6], the “Kb1, Absorption Titration” value is reported as 1.07 ± 0.05 x 10^7 M^−1 and the “Kb2, Absorption Titration” value is given as 1.23 ± 0.68 x 10^5 M^−1. Moreover, the “changes in CD spectrum of CT DNA” value in the data set on CT DNA [7] was “two new sizable CD bands at 330 and 340 nm”.
For the compound `N.N.[Cl][Pt][Cl]` [cisplatin], the “effect on electrophoretic mobility of CCC and OC forms” value in the data set on pBR322 plasmid DNA was “decrease in mobility of the CCC form and an increase in mobility of the OC form”.
Regarding Ru(KTZ)2Cl2, the IC50 in data set [8] is around 25 µM.
In the case of “[Ru(η^6-p-cymene)(η^6-CQDP)][BF4]2 [Complex 5]”, in the data set with CT DNA [3], the “Kb1, Emission Titration” value was 1.2e+06 M⁻¹ and the “Kb2, Emission Titration” value is 354000 M⁻¹. The same compound displayed a CC50 with SUP-T1 lymphoma cells (SUP-T1, 20 h of incubation, PI and flow cytometry, average of triplicates) of 70 µM. For the same compound, the “mechanism of cell death (apoptosis/necrosis)” value with Jurkat cells is on record as “mainly induce apoptosis”. In data set [4] (20 h of incubation, PI and flow cytometry, average of triplicates), this compound gave a CC50 of 77 µM. Moreover, the “antitumor activity (in words)” value in data set [9] was “active”. In the data set on CT DNA [5], the “ΔTm /1h incubation/25mM NaClO4” value was “+5.1 °C” and the “ΔTm /1h incubation/50m M NaClO4” value was “+2.8 °C”. Moreover, in [10], the “antitumor activity (in words)” value was “active”. Besides, in the data set on CT DNA [6], the “Kb1, Absorption Titration” value is 2.10 ± 0.68 x 10^7 M^−1 and the “Kb2, Absorption Titration” value was 3.15 ± 0.12 x 10^5 M^−1.
